OX1R antag-1 = antagonists of human orexin 1 receptor (OX1R) | OX1R-expressing cells, FRET antagonist read-out | AID 485270 | inhibition, % at 6.6 µM | O43613 | 1.8% of 330,000 active; in the data active means inhibition mostly above about 38%, no sharp cut-off; inactive means mostly below about 40%
GPR7 antagonist = human neuropeptides B/W receptor 1 antagonism; P48145; 1.1% of 290,000 active; inhibition, % at 4.4 µM; GPR7-expressing cells, fluorescence antagonist assay; AID 1861; in the data active means inhibition above about 16%, passing the limit was not always enough;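 further: cells stimulated with the agonist NPW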
Target sequence (P48145 whole entry, looked up): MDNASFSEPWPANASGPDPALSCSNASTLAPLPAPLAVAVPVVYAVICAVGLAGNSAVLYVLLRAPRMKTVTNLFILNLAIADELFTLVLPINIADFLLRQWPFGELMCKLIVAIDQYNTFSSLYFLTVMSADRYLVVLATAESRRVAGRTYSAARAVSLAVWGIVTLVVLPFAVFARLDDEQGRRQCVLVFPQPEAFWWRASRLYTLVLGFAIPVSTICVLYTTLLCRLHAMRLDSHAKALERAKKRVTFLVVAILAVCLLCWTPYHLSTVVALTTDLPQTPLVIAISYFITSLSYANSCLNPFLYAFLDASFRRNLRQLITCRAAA
CHO parental Ca = signal in parental CHO cells, OX1R antagonist counter-screen; parental CHO-K1, ATP-induced calcium, Fluo-8 fluorescence; inhibition, % at 5.6 µM; 0.63% of 330,000 active; AID 463079;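 active means inhibition above that plate's mean sample inhibition plus 3 SD, cut at about 26% in these data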
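Test system: parental CHO cells; detection: calcium-sensitive Fluo-8 fluorescence; evaluation: percent inhibition of calcium signal; also added: ATP as calcium-mobilizing challenge; repeats: one well per compound; control set: ATP-challenged DMSO wells low, unchallenged DMSO wells high; compound: single nominal dose of 5.6 µM per compound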
OX1R antag-2 = blocks the human orexin 1 receptor | O43613 | CHO/OX1R cells, Fluo-8 calcium fluorescence, orexin A | inhibition, % at 5 µM | 0.43% of 330,000 active;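 active means inhibition above its plate's threshold, mean inhibition of all tested compounds on the plate plus 3 SD, cut at about 37% in these data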
TAAR1 antag = antagonists of human TAAR1; CHO RD-HGA16 TAAR1, Fluo-8 calcium fluorescence, antagonist; inhibition, % at 3 µM; 1.5% of 360,000 active; AID 624466;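 active means inhibition above a per-plate cutoff, the mean inhibition of test compounds on that plate plus 3 SD, cut at about 49% in these data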
Target sequence (Q96RJ0 whole entry, looked up): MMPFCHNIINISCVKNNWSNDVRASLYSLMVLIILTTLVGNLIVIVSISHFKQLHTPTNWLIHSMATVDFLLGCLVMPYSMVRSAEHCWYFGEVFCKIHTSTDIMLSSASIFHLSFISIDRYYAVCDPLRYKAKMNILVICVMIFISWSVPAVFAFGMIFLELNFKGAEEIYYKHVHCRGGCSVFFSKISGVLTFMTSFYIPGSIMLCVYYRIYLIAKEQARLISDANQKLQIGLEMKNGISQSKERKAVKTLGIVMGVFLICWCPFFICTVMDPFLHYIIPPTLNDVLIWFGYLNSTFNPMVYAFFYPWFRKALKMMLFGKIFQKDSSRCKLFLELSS
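Test system – hTAAR1-expressing CHO RD-HGA16 cells, Gα16-coupled · Reagent – β-PEA at EC80 concentration, post-compound challenge · Compound dosing – 3 µM, single point · Timing – 140 s kinetic read after compound, 140 s after agonist · Detection – Fluo-8 intracellular calcium dye fluorescence, real-time kinetic reads · Control set – DMSO and EC80 PEA controls · Repeats – n of 1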
TAAR1 agonist = agonists of human TAAR1; CHO RD-HGA16 TAAR1, Fluo-8 calcium fluorescence; vehicle wells 0%, saturating PEA agonist 100%; activation, % at 3 µM; 0.99% of 360,000 active; AID 624467;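 active means activation above the mean activation of all test compounds in the run plus 3 SD, cut at about 38% in these data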
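Assay system – CHO-derived RD-HGA16 cells with stable Gα16 and human TAAR1 · Compound dosing – one-point dosing at 3 µM (nominal) · Incubation – 17-24 h seeding, 75 min 37 °C dye, 30 min RT · Measured by – kinetic Fluo-8 calcium fluorescence · Control set – DMSO vehicle as 0%, PEA at EC100 as 100% · Repeats – single well for each compound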
Numbers stand for hits. Sampled rows, rich in hits. Any-hit rate of the full collection: about 4.6%.

O=C(c1ccccc1)c1ccc2nc(-c3ccc(NC(=O)c4ccccc4Br)cc3)[nH]c2c1 was read as OX1R antag-1 inactive, GPR7 antagonist inactive, CHO parental Ca inactive, OX1R antag-2 inactive, TAAR1 antag 68 and TAAR1 agonist inactive.
Screening CCC(=O)NC(c1cccs1)c1cc(Cl)c2ccccc2c1O (stereo not given) returned OX1R antag-1 48.1, CHO parental Ca inactive, OX1R antag-2 inactive, TAAR1 antag inactive and TAAR1 agonist inactive.
`Cc1cccc(-n2ccc(=O)c(C(=O)Nc3ccc(S(=O)(=O)N4CCOCC4)cc3)n2)c1` gave OX1R antag-1 inactive, GPR7 antagonist inactive, CHO parental Ca inactive, OX1R antag-2 inactive, TAAR1 antag inactive and TAAR1 agonist inactive.
`O=C(COc1ccc2ccc(=O)oc2c1)Nc1ccc(N2CCCCC2)cc1` gave OX1R antag-1 inactive, CHO parental Ca inactive, OX1R antag-2 inactive, TAAR1 antag inactive and TAAR1 agonist inactive.
`Cn1nnnc1SCC(=O)N1CCN(c2ccc(Cl)cc2)CC1` gave OX1R antag-1 inactive, GPR7 antagonist 16, CHO parental Ca inactive, OX1R antag-2 inactive, TAAR1 antag inactive and TAAR1 agonist inactive.
For Cn1c(O)c(C2=c3ccccc3=NC2=O)sc1=Nc1ccc(Cl)cc1 the results were OX1R antag-1 inactive, GPR7 antagonist inactive, CHO parental Ca inactive, OX1R antag-2 inactive, TAAR1 antag inactive and TAAR1 agonist inactive.
`CC(C)NC(=O)C1(C)CCN1C(=O)C1(c2ccccc2)CC1` (stereo not given) gave TAAR1 antag inactive and TAAR1 agonist inactive.
CCN1C(=O)C(CC(=O)Nc2ccc(OC)cc2)N(CCc2ccc(OC)cc2)C1=S (stereo not given) was read as OX1R antag-1 inactive, GPR7 antagonist inactive, CHO parental Ca inactive, OX1R antag-2 inactive, TAAR1 antag 51 and TAAR1 agonist inactive.
CN1CCN(CCCNc2c(C=O)c(=O)[nH]c3ccccc23)CC1 was read as GPR7 antagonist inactive, TAAR1 antag inactive and TAAR1 agonist inactive.
`O=C(NCc1cccs1)c1cc(-c2cccs2)on1` gave OX1R antag-1 inactive, GPR7 antagonist inactive, CHO parental Ca inactive, OX1R antag-2 inactive, TAAR1 antag inactive and TAAR1 agonist inactive.
`O=C(O)CSc1c2ccccc2cc2ccccc12` gave OX1R antag-1 54, GPR7 antagonist inactive, CHO parental Ca inactive, OX1R antag-2 inactive, TAAR1 antag inactive and TAAR1 agonist inactive.
For CC(C)NC(=O)N[C@H]1C=C[C@H](CC(=O)NCc2ccc(Oc3ccccc3)cc2)O[C@@H]1CO the results were TAAR1 antag inactive and TAAR1 agonist inactive.
Screening CCN(CC)c1ccc(S(=O)(=O)N2CCOCC2)cc1NC(=O)COC(=O)/C=C/c1ccco1 returned TAAR1 antag 53.8 and TAAR1 agonist inactive.
CCCN(CCC)CCCNC(=O)C1CCN(S(=O)(=O)c2cccc3nsnc23)CC1 was read as OX1R antag-1 40, GPR7 antagonist inactive, CHO parental Ca inactive, OX1R antag-2 inactive, TAAR1 antag inactive and TAAR1 agonist inactive.
For Cc1cc(OCCCCCNCCO)cc(C)c1Cl the results were OX1R antag-1 inactive, GPR7 antagonist 19, CHO parental Ca inactive, OX1R antag-2 inactive, TAAR1 antag inactive and TAAR1 agonist inactive.
Screening Cc1ccc(-c2csc(NC(=O)/C=C/c3cccs3)n2)cc1C returned OX1R antag-1 inactive, GPR7 antagonist inactive, CHO parental Ca inactive, OX1R antag-2 inactive, TAAR1 antag inactive and TAAR1 agonist inactive.
Screening O=C(CSc1nc2ccccc2c(=O)n1Cc1ccco1)c1ccc(F)cc1 returned OX1R antag-1 inactive, GPR7 antagonist inactive, CHO parental Ca inactive, OX1R antag-2 inactive, TAAR1 antag 50 and TAAR1 agonist inactive.
Screening NC(=O)c1c(N)[nH]c(C(=O)c2ccccc2)c1-c1ccc(Cl)cc1Cl returned TAAR1 antag inactive and TAAR1 agonist inactive.
CN(C(=O)C=Cc1ccco1)c1ccccc1 was read as TAAR1 antag inactive and TAAR1 agonist inactive.
`COc1cccc(-c2cc(C(=O)N3CCN(c4ncccn4)CC3)c3ccccc3n2)c1` gave OX1R antag-1 inactive, GPR7 antagonist inactive, CHO parental Ca inactive, OX1R antag-2 inactive, TAAR1 antag 55.9 and TAAR1 agonist inactive.
Screening CC(C)C(NC(=O)c1ccccc1)C(=O)OCC(=O)N1CCCC1 (stereo not given) returned OX1R antag-1 inactive, CHO parental Ca inactive, OX1R antag-2 inactive, TAAR1 antag inactive and TAAR1 agonist inactive.
Screening CN(C)C=NC(=O)c1ccc([N+](=O)[O-])c(CS(=O)(=O)c2ccc(Cl)cc2)c1 returned OX1R antag-1 72, GPR7 antagonist inactive, CHO parental Ca inactive, OX1R antag-2 inactive, TAAR1 antag inactive and TAAR1 agonist inactive.
`C=CCC[C@H](Cc1ccc(F)cc1)C(=O)OC[C@@H](Cc1c[nH]c2ccccc12)NC(=O)[C@@H](CC=C)CC(=O)N[C@@H](CO)Cc1ccccc1` gave OX1R antag-1 inactive, CHO parental Ca inactive, OX1R antag-2 inactive, TAAR1 antag inactive and TAAR1 agonist inactive.
`COc1ccccc1C(=O)N/C(=C\c1cn(C)c2ccccc12)C(=O)N1CCCC1` gave OX1R antag-1 50, GPR7 antagonist inactive, CHO parental Ca inactive, OX1R antag-2 inactive, TAAR1 antag inactive and TAAR1 agonist inactive.
Screening COc1ccc(-n2c(O)c(/C=N/NS(=O)(=O)c3ccc(C)c([N+](=O)[O-])c3)c3ccccc3c2=O)cc1OC returned OX1R antag-1 inactive, GPR7 antagonist inactive, CHO parental Ca inactive, OX1R antag-2 inactive, TAAR1 antag inactive and TAAR1 agonist 42.4.
For COC(=O)[C@]12C[C@H](CC(=O)NCCCN3CCCC3=O)C(=O)N(CCC3=CCCCC3)C1=C[C@H](C(C)(C)C)O[C@@H]2C the results were TAAR1 antag inactive and TAAR1 agonist inactive.
COc1ccc(F)cc1-c1cc(NC=O)c2ncc(-c3cc(OC)c(OC)c(OC)c3)n2c1 was read as TAAR1 antag 77 and TAAR1 agonist 48.
`C/C(=N\NC(=O)c1ccccc1F)c1cccc(NC(=O)c2ccccc2)c1` gave OX1R antag-1 inactive, GPR7 antagonist inactive, CHO parental Ca inactive, OX1R antag-2 inactive, TAAR1 antag inactive and TAAR1 agonist inactive.
Cc1cc2nc(-c3cccc(Br)c3)c(Cc3cccc(Cl)c3)n2c(C)c1Br was read as TAAR1 antag inactive and TAAR1 agonist inactive.
For COc1cccc(/C=N/NC(=O)c2nnn(-c3nonc3N)c2-c2cccs2)c1 the results were OX1R antag-1 inactive, GPR7 antagonist inactive, CHO parental Ca inactive, OX1R antag-2 inactive, TAAR1 antag inactive and TAAR1 agonist inactive.
CN(C(=O)Cn1cnc2ccccc2c1=O)C1CCS(=O)(=O)C1 (stereo not given) was read as OX1R antag-1 inactive, CHO parental Ca inactive, OX1R antag-2 inactive, TAAR1 antag inactive and TAAR1 agonist inactive.
